Calls of active or inactive are those of the source. The calls are words filed in the database; no cut-off is given here.
Experiments:
[1] = tested on: RAW; experiment: Inhibition of interferon gamma-stimulated NO production in RAW 264.7 cells after 24 hrs; type: functional, cell-based, Mus musculus
[2] = molecular target: T1, Heme oxygenase 1 (Mus musculus) (UniProt P14901); experiment: Induction of HO1 in CD1 mouse stomach at 1 umol, po after 6 hrs; type: organism-based
T1 sequence (whole entry): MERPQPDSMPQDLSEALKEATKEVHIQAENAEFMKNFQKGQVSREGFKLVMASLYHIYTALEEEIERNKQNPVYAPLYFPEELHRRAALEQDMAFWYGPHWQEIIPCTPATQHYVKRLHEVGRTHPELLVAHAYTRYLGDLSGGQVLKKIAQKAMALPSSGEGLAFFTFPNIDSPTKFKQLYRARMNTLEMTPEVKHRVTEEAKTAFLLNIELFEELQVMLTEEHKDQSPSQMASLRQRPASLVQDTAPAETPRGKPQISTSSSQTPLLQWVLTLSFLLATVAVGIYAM
Outline: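 Male CD-1 mice, three per group, were each gavaged with a single 1 μmol dose. HO-1 induction was then assessed in the stomach.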

[3] = molecular target: T1, Heme oxygenase 1 (Mus musculus); experiment: Induction of HO1 in CD1 mouse liver at 1 umol, po after 6 hrs; type: organism-based
Outline: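 Compound given orally at 1 μmol. Livers were collected 6 h later, and HO-1 protein was measured by Western blot.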

CC1(C)C(=O)C(C#N)=C[C@]2(C)C3=CC(=O)C(C#N)=CC3(C#C[Si](C)(C)C)CC[C@@H]12 (mixture of isomers)
IC50 ([1]; Mus musculus, RAW, 24 h): 3 nM

CC1(C)C(=O)C(C#N)=C[C@]2(C)C3=CC(=O)C(C#N)=C[C@]3(C#CC#N)CC[C@@H]12 (racemic)
IC50 ([1]; Mus musculus, RAW, 24 h): 4 nM

CC1(C)C(=O)C(C#N)=C[C@@]2(C)C3=CC(=O)C(C#N)=C[C@@]3(C#C[Si](C)(C)C)CCC12 (some centres undefined)
IC50 ([1]; Mus musculus, RAW, 24 h): 2 nM

CC[C@]12C=C(C#N)C(=O)C=C1[C@@]1(C)C=C(C#N)C(=O)C(C)(C)[C@@H]1CC2 (racemic)
IC50 ([1]; Mus musculus, RAW, 24 h): 10 nM

CC1(C)C(=O)C(C#N)=C[C@]2(C)C3=CC(=O)C(C#N)=C[C@]3(C#C[Si](C)(C)C)CC[C@@H]12
IC50 ([1]; Mus musculus, RAW, 24 h): 3 nM

CC1(C)CC[C@]2(C(=O)O)CC[C@]3(C)[C@H](C(=O)C=C4[C@@]5(C)C=C(C#N)C(=O)C(C)(C)[C@@H]5CC[C@]43C)[C@@H]2C1 [BARDOXOLONE]
IC50 ([1]; Mus musculus, RAW, 24 h): 20 nM
Activity [2]: Active
Activity [3]: Active

C#C[C@]12C=C(C#N)C(=O)C=C1[C@@]1(C)C=C(C#N)C(=O)C(C)(C)[C@@H]1CC2 (racemic) [listing 1 of 2 here]
IC50 ([1]; raw): 1 nM

CC1(C)CC[C@]2(C#N)CC[C@]3(C)C(C(=O)C=C4[C@@]5(C)C=C(C#N)C(=O)C(C)(C)[C@@H]5CC[C@]43C)C2C1 (some centres undefined) [CDDO-CN]
IC50 ([1]; Mus musculus, RAW, 24 h): 1 nM

C=C[C@]12C=C(C#N)C(=O)C=C1[C@@]1(C)C=C(C#N)C(=O)C(C)(C)[C@@H]1CC2 (racemic)
IC50 ([1]; Mus musculus, RAW, 24 h): 10 nM

C#C[C@]12C=C(C#N)C(=O)C=C1[C@@]1(C)C=C(C#N)C(=O)C(C)(C)[C@@H]1CC2 (racemic) [listing 2 of 2 here]
Activity [2]: Active
Activity [3]: Active

C[C@@H]1C[C@H]2[C@@H]3CCC4=CC(=O)C=C[C@]4(C)[C@@]3(F)[C@@H](O)C[C@]2(C)[C@@]1(O)C(=O)CO [DEXAMETHASONE]
IC50 ([1]; Mus musculus, RAW, 24 h): 20 nM

CC1(C)C(=O)C(C#N)=C[C@]2(C)C3=CC(=O)C(C#N)=C[C@]3(C)CC[C@@H]12
IC50 ([1]; Mus musculus, RAW, 24 h): 30 nM
Activity [2]: Active
Activity [3]: Active

CC#C[C@]12C=C(C#N)C(=O)C=C1[C@@]1(C)C=C(C#N)C(=O)C(C)(C)[C@@H]1CC2 (racemic)
IC50 ([1]; Mus musculus, RAW, 24 h): 5 nM

C#C[C@]12C=C(C#N)C(=O)C=C1[C@@]1(C)C=C(C#N)C(=O)C(C)(C)[C@@H]1CC2
IC50 ([1]; raw): 3 nM

CCC#C[C@]12C=C(C#N)C(=O)C=C1[C@@]1(C)C=C(C#N)C(=O)C(C)(C)[C@@H]1CC2 (racemic)
IC50 ([1]; Mus musculus, RAW, 24 h): 20 nM

CC1(C)CC[C@]2(C(=O)n3ccnc3)CC[C@]3(C)[C@H](C(=O)C=C4[C@@]5(C)C=C(C#N)C(=O)C(C)(C)[C@@H]5CC[C@]43C)[C@@H]2C1
IC50 ([1]; Mus musculus, RAW, 24 h): 1 nM
Activity [2]: Active
Activity [3]: Active

C#C[C@@]12C=C(C#N)C(=O)C=C1[C@]1(C)C=C(C#N)C(=O)C(C)(C)C1CC2 (some centres undefined)
IC50 ([1]; Mus musculus, RAW, 24 h): 1 nM

From ChEMBL document CHEMBL1143003, “Novel tricyclic compounds having acetylene groups at C-8a and cyano enones in rings A and C: highly potent anti-inflammatory and cytoprotective agents” (J Med Chem, 2007)
